Experiment [1] concerns the target T1, purified rabbit 20S proteasome (Oryctolagus cuniculus, UniProt G1T4Q9).
T1 sequence (G1T4Q9 60-263): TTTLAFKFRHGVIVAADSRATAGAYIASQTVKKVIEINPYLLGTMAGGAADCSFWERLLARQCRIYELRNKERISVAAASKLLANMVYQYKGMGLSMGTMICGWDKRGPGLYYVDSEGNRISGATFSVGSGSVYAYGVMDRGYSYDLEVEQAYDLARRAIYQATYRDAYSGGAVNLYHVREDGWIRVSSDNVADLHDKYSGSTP
In words: Inhibition of purified 20S proteasome chymotrypsin-like activity. Format: biochemical. The conditions noted are these: for proteasome inhibition: even at 50 μM, Fig. 2A. The gist of the method: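 Purified rabbit 20S proteasome (35 ng) incubated with 20 μM Suc-LLVY-AMC in 20 mM Tris–HCl pH 7.5, with test compound at various concentrations or solvent, for 2 h at 37°C. Chymotrypsin-like activity was read as fluorogenic substrate hydrolysis at 355 nm excitation and 460 nm emission.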

Experiment [2] concerns the target T2, 26S proteasome in MDA-MB-231 cell extract (Homo sapiens, UniProt P28074).
T2 sequence (P28074 60-263): T1 sequence (G1T4Q9 60-263) with D197E
Description: Proteasomal chymotrypsin-like activity in MDA-MB-231 cell extract. The class given is biochemical. The note with it: for change of proteasome inhibitory activity with COMT inhibitor DNC: lysate pre-treated with 10 μM DNC for 20 minutes, Fig. 3B; for inhibition of proteasomal activity: MDA-MB-231 cell lysate with high COMT activity, 1-10 μM, 2 h, Fig. 3A. The gist of the method: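 MDA-MB-231 cell extract (5.7 μg; lysate with high COMT activity) incubated with 20 μM Suc-LLVY-AMC in 20 mM Tris–HCl pH 7.5 with test compound at various concentrations or solvent, 2 h, 37°C. Chymotrypsin-like activity was measured by fluorescence at 355/460 nm. In the COMT-blocked arm, the extract was pre-treated 20 min with 10 μM 3,5-dinitrocatechol, then co-incubated with test compound for 2 h.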

Experiment [3] has as its system proteasome chymotrypsin-like activity. The conditions noted are these: cited from earlier work.
In the next experiment the test system is MDA-MB-231 cells. Description: MTT assay, cell proliferation. Format: cell-based, human. The conditions noted are these: for inhibition of cell proliferation: MDA-MB-231, 25 to 50 μM, 24 h, MTT, Fig. 4; for cell growth inhibition compared to non-acetylated precursors 5 and 7: MDA-MB-231, Fig. 4. The gist of the method: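 MDA-MB-231 cells were grown in RPMI 1640 with 10% FBS and penicillin/streptomycin at 37°C, 5% CO2. Triplicate wells were treated with test compound (25 or 50 μM) for 24 h. The medium was aspirated, then MTT (1 mg/ml) was added for 3 h at 37°C. The formazan was dissolved in DMSO and absorbance read at 540 nm.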

The next experiment deals with cancer cell lines. The conditions noted are these: a number of cancer cell lines; cited from earlier work.
Experiment [4] relates to proteasome in MDA-MB-231 cells. Description: Accumulation of ubiquitinated proteins, Western blotting. The class given is cell-based, human. The conditions noted are these: MDA-MB-231, 50 μM, 22 hours, compared with compound 6 and Pro-EGCG (4), Fig. 6. The gist of the method: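 MDA-MB-231 cells (ATCC; RPMI 1640 with 10% FBS, penicillin/streptomycin; 37°C, 5% CO2) exposed to 50 μM test compound for 22 h. Extracted proteins were analysed by Western blot with antibodies against ubiquitinated proteins, with actin as loading reference.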
(In western blotting, separated proteins are transferred to a membrane and probed.)

Molecules are shown by their SMILES. Where a chain is given by its changes, count along the chain named.

The IC50 is the point on the concentration scale where inhibition reaches its midpoint.

For the molecule `O=C(O[C@@H]1Cc2c(O)cc(O)cc2O[C@@H]1c1cc(O)c(O)c(O)c1)c1cc(O)c(O)c(O)c1` [EGCG, (-)-Epigallocatechin-3-gallate, reference compound], the “inhibition of proteasomal chymotryptic activity” value in experiment [1] (Fig. 2) is reported as “potently inhibited”. Also, the “change of proteasome inhibitory activity with COMT inhibitor DNC” value (from here on “change of proteasome inhibitory activity”) in experiment [2] is listed as “improved”. Also, the IC50 in experiment [3] (read-out: IC50, chymotrypsin-like activity of the proteasome in vitro, in vitro) was 86 to 194 nM.
Consider `CC(=O)Oc1cc(OC(C)=O)c2c(c1)O[C@H](c1cc(OC(C)=O)c(OC(C)=O)c(OC(C)=O)c1)[C@H](OC(=O)c1cc(OC(C)=O)c(OC(C)=O)c(OC(C)=O)c1)C2` [compound 4, peracetate of (-)-EGCG], for which the “inhibition of cell proliferation” value with MDA-MB-231 cells was 0 to 32%. The “activity as a proteasome inhibitor” value in experiment [3] is listed as “not active”. The “growth inhibitory activity relative to EGCG” value with cancer cell lines is listed as “enhanced growth inhibitory activity”.
Take `O=C(O[C@H]1Cc2ccccc2C[C@H]1OC(=O)c1cc(O)c(O)c(O)c1)c1cc(O)c(O)c(O)c1` [compound 5]: in experiment [2], the “inhibition of proteasomal activity” value is reported as 10-16% and the “change of proteasome inhibitory activity” value is given as “improved”.
For `CC(=O)Oc1cc(C(=O)O[C@H]2Cc3ccccc3C[C@H]2OC(=O)c2cc(OC(C)=O)c(OC(C)=O)c(OC(C)=O)c2)cc(OC(C)=O)c1OC(C)=O` [compound 6], in the experiment with MDA-MB-231 cells, the “inhibition of cell proliferation” value is recorded as “about 50%”; the “cell growth inhibition compared to non-acetylated precursors 5 and 7” value was “more potent”.
Consider `O=C(O[C@H]1Cc2ccccc2C[C@H]1OC(=O)c1cc(O)cc(O)c1)c1cc(O)cc(O)c1` [compound 7], for which, in experiment [2], the “inhibition of proteasomal activity” value is listed as 18-51% and the “change of proteasome inhibitory activity” value was “only slightly increased”.
On to `CC(=O)Oc1cc(OC(C)=O)cc(C(=O)O[C@H]2Cc3ccccc3C[C@H]2OC(=O)c2cc(OC(C)=O)cc(OC(C)=O)c2)c1` [compound 8], for which, in the experiment on MDA-MB-231 cells, the “inhibition of cell proliferation” value was 70-79%; the “cell growth inhibition compared to non-acetylated precursors 5 and 7” value was “more potent”. In addition, in experiment [4], the “accumulation of ubiquitinated proteins” value is given as “higher levels of ubiquitinated proteins”.
On to `O=C(O[C@H]1Cc2ccccc2C[C@H]1O)c1cc(O)c(O)c(O)c1` [compound 16], for which the proteasome inhibition result in experiment [1] is recorded as “not active”.
On the same count and under the same terms, to `O=C(O[C@H]1Cc2ccccc2C[C@H]1O)c1cc(O)cc(O)c1` [compound 21] belongs “not active”.

The record behind these values is paper PMC2819655 (Bioorganic & medicinal chemistry, 2009).
